Source: PMC3831274 (Bioorganic & medicinal chemistry, 2013)

Columns and labels:
[1] = biological target: Bcl-xL (Homo sapiens, UniProt Q07817); experiment: fluorescence polarization; format: binding
[2] = biological target: Human Mcl-1 (Homo sapiens, UniProt Q07820); experiment: fluorescence polarization; format: binding; details: for Mcl-1 potency relative to initial hit 1 (in words): SAR of phenyl region
[3] = tested on: several cell lines derived from various human malignancies; experiment: antiproliferative activity across several cell lines; format: cell-based
Outline: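 Cells at 2.5 × 10⁵ cells/mL in 384-well plates; suspension lines in RPMI-1640/10% FBS (mouse lines plus β-mercaptoethanol), adherent lines in DMEM/10% FBS. Seven 2-fold dilutions from 5 µM or 20 µM top; DMSO top 0.2%. 37°C, 48 h; PrestoBlue read-out. Media background subtracted; viability normalized to cells-only wells (100%). Two independent triplicate runs (n=6) or three replicate experiments, by cell set.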

[4] = tested on: Bcl2-1863; experiment: nuclear apoptosis determination; format: cell-based, mouse; details: Bcl2-1863, 24 hours
[5] = tested on: Mcl1-1780; experiment: nuclear apoptosis determination; format: cell-based, mouse; details: Mcl1-1780, 24 hours
[6] = biological target: CYP450 3A4 (Homo sapiens, UniProt P08684); experiment: CYP450 inhibition 3A4; format: in vitro ADME
Chain of CYP450 3A4 (P08684 whole entry): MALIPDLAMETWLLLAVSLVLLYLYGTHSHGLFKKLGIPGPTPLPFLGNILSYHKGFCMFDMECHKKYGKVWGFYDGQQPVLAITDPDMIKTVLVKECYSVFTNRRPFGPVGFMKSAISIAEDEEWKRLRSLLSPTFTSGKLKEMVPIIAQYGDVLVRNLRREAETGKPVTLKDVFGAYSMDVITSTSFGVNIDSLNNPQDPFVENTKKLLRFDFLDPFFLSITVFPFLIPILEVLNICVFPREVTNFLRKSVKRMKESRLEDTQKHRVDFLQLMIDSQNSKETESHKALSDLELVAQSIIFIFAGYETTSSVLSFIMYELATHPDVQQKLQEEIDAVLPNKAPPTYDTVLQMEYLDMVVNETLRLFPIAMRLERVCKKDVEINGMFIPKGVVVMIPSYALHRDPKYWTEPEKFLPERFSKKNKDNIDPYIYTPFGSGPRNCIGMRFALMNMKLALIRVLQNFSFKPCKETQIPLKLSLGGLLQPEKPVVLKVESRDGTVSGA

[7] = tested on: SUDHL-10; experiment: cytochrome c release determination; format: cell-based, human; details: SUDHL-10, 2 hours, 20µM EU-5346 or 100µM Puma
[8] = biological target: CYP450 2C9 (Homo sapiens, UniProt P11712); experiment: CYP450 inhibition 2C9; format: in vitro ADME
Chain of CYP450 2C9 (P11712 whole entry): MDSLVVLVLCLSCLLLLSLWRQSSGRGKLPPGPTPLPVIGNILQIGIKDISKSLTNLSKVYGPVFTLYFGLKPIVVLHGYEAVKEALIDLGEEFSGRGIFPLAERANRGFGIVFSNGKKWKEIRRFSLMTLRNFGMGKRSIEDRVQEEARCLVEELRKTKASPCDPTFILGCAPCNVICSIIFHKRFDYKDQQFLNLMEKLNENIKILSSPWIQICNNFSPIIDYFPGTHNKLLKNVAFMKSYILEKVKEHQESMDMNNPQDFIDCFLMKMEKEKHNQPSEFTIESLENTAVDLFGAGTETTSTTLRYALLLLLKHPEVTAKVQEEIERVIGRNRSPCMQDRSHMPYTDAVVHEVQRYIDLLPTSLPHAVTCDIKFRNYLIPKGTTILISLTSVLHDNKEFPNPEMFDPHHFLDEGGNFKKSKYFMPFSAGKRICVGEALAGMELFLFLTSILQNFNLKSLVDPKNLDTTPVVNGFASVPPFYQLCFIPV

[9] = tested on: SUDHL-8; experiment: cytochrome c release determination; format: cell-based, human; details: SUDHL-8, 2 hours, 20µM EU-5346 or 100µM Puma
[10] = tested on: SUDHL-6; experiment: cytochrome c release determination; format: cell-based, human; details: SUDHL-6, 2 hours, 20µM EU-5346 or 100µM Puma
[11] = tested on: Mcl1-1780; experiment: Annexin V apoptosis assay; format: cell-based, mouse; details: Mcl1-1780, 16 hours, 0.15 µM-40 µM
[12] = tested on: Bcl2-1863; experiment: Annexin V apoptosis assay; format: cell-based, mouse; details: Bcl2-1863, 16 hours, 0.15 µM-40 µM
[13] = biological target: CYP450 2D6 (Homo sapiens, UniProt P10635); experiment: CYP450 inhibition 2D6; format: in vitro ADME
Chain of CYP450 2D6 (P10635 whole entry): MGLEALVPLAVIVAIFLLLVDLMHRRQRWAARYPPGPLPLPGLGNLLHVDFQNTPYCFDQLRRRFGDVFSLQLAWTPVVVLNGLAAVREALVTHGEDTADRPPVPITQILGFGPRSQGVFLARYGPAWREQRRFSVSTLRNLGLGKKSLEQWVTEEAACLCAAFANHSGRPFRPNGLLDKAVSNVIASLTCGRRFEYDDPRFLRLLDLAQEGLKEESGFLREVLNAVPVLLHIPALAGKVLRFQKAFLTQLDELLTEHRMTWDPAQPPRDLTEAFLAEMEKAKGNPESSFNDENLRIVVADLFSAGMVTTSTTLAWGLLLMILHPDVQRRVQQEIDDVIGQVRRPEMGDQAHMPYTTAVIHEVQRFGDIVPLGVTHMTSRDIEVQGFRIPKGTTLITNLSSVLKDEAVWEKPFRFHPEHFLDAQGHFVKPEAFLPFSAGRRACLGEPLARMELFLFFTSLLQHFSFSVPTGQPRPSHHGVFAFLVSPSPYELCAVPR

[14] = biological target: T1, CYP450 1A2 (Homo sapiens, UniProt P05177); experiment: CYP450 inhibition 1A2
T1 sequence (P05177 1-516): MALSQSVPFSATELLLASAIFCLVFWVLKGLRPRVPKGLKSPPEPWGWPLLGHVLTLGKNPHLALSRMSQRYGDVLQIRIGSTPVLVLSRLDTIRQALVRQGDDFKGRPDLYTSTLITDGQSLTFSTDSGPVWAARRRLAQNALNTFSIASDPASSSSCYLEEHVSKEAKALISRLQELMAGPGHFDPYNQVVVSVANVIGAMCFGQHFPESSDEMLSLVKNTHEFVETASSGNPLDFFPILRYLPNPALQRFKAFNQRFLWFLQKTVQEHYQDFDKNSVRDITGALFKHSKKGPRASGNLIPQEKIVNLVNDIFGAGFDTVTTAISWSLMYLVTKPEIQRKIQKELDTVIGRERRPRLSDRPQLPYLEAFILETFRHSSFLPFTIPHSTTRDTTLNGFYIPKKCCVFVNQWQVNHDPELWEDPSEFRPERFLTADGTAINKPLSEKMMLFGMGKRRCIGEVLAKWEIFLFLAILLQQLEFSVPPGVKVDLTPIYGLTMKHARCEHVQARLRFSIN

[15] = tested on: Mcl1-1780; experiment: cytochrome c release determination; format: cell-based, mouse; details: Mcl1-1780 compared with Bcl2-1863, 2 hours

Chain of Human Mcl-1 (Q07820 1-327 limits assumed): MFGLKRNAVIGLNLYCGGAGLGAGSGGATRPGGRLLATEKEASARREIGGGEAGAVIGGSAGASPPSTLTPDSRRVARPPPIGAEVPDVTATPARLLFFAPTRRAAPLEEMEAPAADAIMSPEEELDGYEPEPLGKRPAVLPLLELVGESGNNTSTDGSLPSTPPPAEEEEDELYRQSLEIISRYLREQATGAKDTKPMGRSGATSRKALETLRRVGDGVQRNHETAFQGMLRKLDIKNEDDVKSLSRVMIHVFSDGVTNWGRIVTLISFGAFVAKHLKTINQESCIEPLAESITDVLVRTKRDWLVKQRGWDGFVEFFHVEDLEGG
Chain of Bcl-xL (Q07817 1-209 limits assumed): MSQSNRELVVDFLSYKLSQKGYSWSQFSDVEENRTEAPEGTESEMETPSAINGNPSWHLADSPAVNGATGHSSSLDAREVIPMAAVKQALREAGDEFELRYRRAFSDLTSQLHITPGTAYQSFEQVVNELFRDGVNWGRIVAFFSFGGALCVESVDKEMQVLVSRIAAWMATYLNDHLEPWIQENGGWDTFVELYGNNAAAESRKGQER

## O=C(O)COc1ccccc1C(Nc1ccccn1)c1cc(Cl)c2cccnc2c1O (stereo not shown) [Compound 1]
[1]; at 100 µM
  inhibition of Bcl-xL: no appreciable inhibition
[2]; Mcl-1 versus Bcl-xL, FP assays
  selectivity over Bcl-xL: greater than 40 fold
[3]; cell lines not specified
  antiproliferative activity (in words): only modest antiproliferative activity

## COc1ccc(C(Nc2ccccn2)c2cc(Cl)c3cccnc3c2O)cc1 (stereo not shown) [Compound 6]
[2]
  Mcl-1 potency relative to initial hit 1 (in words): enhanced potency

## CC1(C)CCC(c2ccc(Cl)cc2)=C(CN2CCN(c3ccc(C(=O)NS(=O)(=O)c4ccc(N[C@H](CCN5CCOCC5)CSc5ccccc5)c(S(=O)(=O)C(F)(F)F)c4)cc3)CC2)C1 [Navitoclax, reference compound]
[4]
  induction of nuclear apoptosis / reduced viability (DAPI): distinct preference in inducing apoptosis
[5]
  induction of nuclear apoptosis / reduced viability (DAPI): only minimal effectiveness

## Oc1c(C(Nc2ccccn2)c2ccco2)cc(Cl)c2cccnc12 (stereo not shown) [Compound 7]
[2]
  Mcl-1 potency relative to initial hit 1 (in words): enhanced potency

## Cc1ccnc(NC(c2ccc(F)cc2)c2cc(Cl)c3cccnc3c2O)c1 (stereo not shown) [Compound 8]
[2]
  Mcl-1 potency relative to initial hit 1 (in words): five-fold more potent

## CCN1CCN(C(c2ccc(C(F)(F)F)cc2)c2cc(Cl)c3cccnc3c2O)CC1 (stereo not shown) [Compound 9]
[6]
  IC50: > 10 µM
[7]
  cytochrome c release: significantly reduced
[8]
  IC50: > 10 µM
[9]
  cytochrome c release: significantly reduced
[10]
  cytochrome c release: greatest extent of cytochrome c release
[11]
  percent of Annexin V positive cells: greater in Mcl1-1780 than in Bcl2-1863
[12]
  percent of Annexin V positive cells: displayed dose-dependency
[1]; read-out: Bcl-xL IC50, FP assay, GST-Bcl-xL, FITC-Bim
  IC50: 40 µM
[13]
  IC50: > 10 µM
[14]
  IC50: > 10 µM
[15]
  cytochrome c release: significantly greater
[5]
  induction of nuclear apoptosis / reduced viability (DAPI): reduces viability with a marked preference
[3]; Homo sapiens, read-out: EC50 values, range over cell lines
  EC50: 0.3 to 15 µM
[3]; Mcl1-1780, Bcl2-1863, SUDHL-6, NCIH929
  efficacy in cellular proliferation assays (in words): low micromolar efficacy
